DDE Tn6 FP inh: disrupts Tn6 cyclic peptide binding to fibrin D-Dimer-E complex; Fibrin DD(E) TRITC-Tn6 fluorescence polarization displacement; inhibition, % at 8.3 µM; hit rate 0.21% among 370,000; AID 720509;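 active = inhibition above a per-campaign cutoff: mean of compounds within control limits plus 3 SD, cut at about 15% in these data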;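 also: 0% = median of all compound wells on the plate and 100% = blocking peptide control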
Target sequence (P02675 whole entry, looked up): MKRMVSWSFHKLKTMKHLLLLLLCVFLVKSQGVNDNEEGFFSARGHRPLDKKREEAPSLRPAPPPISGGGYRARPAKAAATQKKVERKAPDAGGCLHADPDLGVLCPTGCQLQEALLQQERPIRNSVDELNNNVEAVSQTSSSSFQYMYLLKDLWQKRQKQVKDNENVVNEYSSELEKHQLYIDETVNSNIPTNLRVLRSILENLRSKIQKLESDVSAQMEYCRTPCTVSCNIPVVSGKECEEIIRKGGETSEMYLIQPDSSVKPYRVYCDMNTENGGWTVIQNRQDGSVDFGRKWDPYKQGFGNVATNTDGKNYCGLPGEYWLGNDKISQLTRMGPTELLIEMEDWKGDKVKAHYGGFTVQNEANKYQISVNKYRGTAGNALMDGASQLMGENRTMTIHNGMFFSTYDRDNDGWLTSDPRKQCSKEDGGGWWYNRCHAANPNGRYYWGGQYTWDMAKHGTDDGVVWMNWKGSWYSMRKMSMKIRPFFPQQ
HTRA1 inh: blocks human HTRA1 serine peptidase; Q92743; recombinant HTRA1, FP-rhodamine activity-based probe, fluorescence polarization; inhibition, % at 5.96 µM; hit rate 0.5% among 340,000; AID 504803; in the data active = inhibition above about 36%;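 also: 0% = enzyme with DMSO and 100% = wells lacking enzyme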
mABHD4 FP: inhibits mouse alpha/beta hydrolase domain 4; Q8VD66; purified mABHD4, FP-Rh probe fluorescence polarization; inhibition, % at 8.92 µM; hit rate 0.54% among 370,000; AID 720543;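 active = inhibition exceeding the mean over every tested compound plus 3 SD, cut at about 30% in these data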;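 also: 0% = plate median of compound wells and 100% = S159A mutant with DMSO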
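Assay system: mABHD4 protein; medium: HEPES pH 7.0, NaCl, Pluronic buffer; dosing: 8.92 µM, single dose; schedule: 45 min + 60 min at 25 °C; signal: FP readout, ex 525 nm / em 598 nm; read-out: normalized percent inhibition of probe labeling; repeats: single replicate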
SIAE primary: blocks human sialic acid acetylesterase; Q9HAT2; inhibition, % at 9.66 µM; SIAE FP-Rh probe binding, fluorescence polarization; hit rate 0.69% among 370,000;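 active = inhibition above a cutoff: mean of compounds within the control limits plus 3 SD of those, cut at about 17% in these data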;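 also: 0% = plate median of compound wells and 100% = probe without SIAE protein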
Tn7 DDE FP: inhibitors of Tn7 peptide binding to human fibrin DD(E) | P02675 | FP displacement of FITC-Tn7 peptide from fibrin DD(E); 0% = median of compound wells per plate | inhibition, % at 8.3 µM | hit rate 0.13% among 370,000 | AID 720508;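 active = inhibition above the mean of compounds falling within the control limits plus 3 SD of them, cut at about 14% in these data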;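 also: 0% = plate median of compound wells and 100% = 10 µM Aha-Tn7 peptide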
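Assay system: Human clot-derived fibrin DD(E) complex | Buffer or medium: Tris/NaCl/CaCl2 buffer, pH 7.8 | Repeats: One replicate per compound | Benchmarks: Aha-Tn7 high control | Measure: % inhibition scaled between sample-field median and high-control FP | Schedule: 10 min plus 3 h, room temperature | Signal: Fluorescence polarization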
TCR CD3 inh: human TCR-CD3 binding inhibition. TAMRA-labeled TCR probe fluorescence, biochemical. inhibition, % at 9.4 µM. hit rate 0.37% among 360,000. AID 651800;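 also: recombinant mutant TCR 2C K166C tagged with TAMRA read by polarization; 0% = receptor in buffer alone and 100% = receptor with positive control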
BSA probe FL: BSA probe counter-screen for TCR-CD3 inhibitors; inhibition, % at 9.4 µM; AID 652035; shares compounds with TCR CD3 inh; hit rate 10% among 1,200; TAMRA-labeled BSA probe fluorescence counterscreen; in the data active = inhibition above about 23%;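 also: 0% = buffer low control and 100% = reference high control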
TCR-CD3 conf: confirmation of human TCR-CD3 interaction inhibitors; shares compounds with TCR CD3 inh; TAMRA-labeled TCR probe fluorescence binding assay; inhibition, % at 9.4 µM; hit rate 48% among 1,200
* = called active by the depositor. Rows were chosen to be rich in hits. Some 1.8% of all compounds tested hit in one or more screens of this group. Rule as the data show it, unless noted: active = inhibition above about 19%; inactive = the rest.

Cc1cc([N+](=O)[O-])cc(/C=N/n2c(C)nc3ccccc3c2=O)c1O was read as DDE Tn6 FP inh -0.4, HTRA1 inh 6.0, mABHD4 FP 0.7, SIAE primary 10.5, Tn7 DDE FP 6.9, TCR CD3 inh 45.3*, BSA probe FL -14.7 and TCR-CD3 conf 45.1*.
For COc1cccc(CNC(=O)CN2C(=O)COc3ccc(S(=O)(=O)N4CCOCC4)cc32)c1 the results were DDE Tn6 FP inh 5.8, HTRA1 inh 0.1, mABHD4 FP -0.2, SIAE primary -2.5, Tn7 DDE FP -0.1 and TCR CD3 inh -0.1.
For CCCSC1=N/C(=C\c2ccsc2)C(=O)S1 the results were DDE Tn6 FP inh 12.9, HTRA1 inh -7.6, mABHD4 FP 3.9, SIAE primary -4.3, Tn7 DDE FP -10.9 and TCR CD3 inh 10.4.
Screening O=c1c2ccccc2nc(COc2ccccc2)n1/N=C/c1ccc(O)cc1O returned DDE Tn6 FP inh -3.5, HTRA1 inh 12.9, mABHD4 FP 11.7, SIAE primary 4.2, Tn7 DDE FP 11.8, TCR CD3 inh 21.4*, BSA probe FL -8.8 and TCR-CD3 conf 21.4*.
CS(=O)(=O)Nc1ccc(C(=O)NCCSCc2ccccc2)cc1 was read as DDE Tn6 FP inh 2.2, HTRA1 inh -1.4, mABHD4 FP 0.5, SIAE primary 2.1, Tn7 DDE FP -0.8 and TCR CD3 inh -3.4.
Screening O=C(N/N=C/c1c(O)n(-c2ccc(Cl)cn2)c(=O)c2ccccc12)C1CC1 returned DDE Tn6 FP inh 0.1, HTRA1 inh 9.8, mABHD4 FP 9.6, SIAE primary 11.7, Tn7 DDE FP 8.5, TCR CD3 inh 22.7*, BSA probe FL -10.7 and TCR-CD3 conf 26.1*.
For O=C(Nc1ccccc1C(=O)NCCc1ccccc1)c1cnccn1 the results were DDE Tn6 FP inh 4.9, HTRA1 inh 1.5, mABHD4 FP 5.6, SIAE primary -5.9, Tn7 DDE FP 2.4 and TCR CD3 inh -5.3.
Screening CN(C)C(C(=O)Nc1cc(Cl)cc(Cl)c1)c1ccccc1 (stereo not drawn) returned DDE Tn6 FP inh 6.7, HTRA1 inh -15.2, mABHD4 FP -9.9, SIAE primary 0.9, Tn7 DDE FP -7.6, TCR CD3 inh 135.2*, BSA probe FL 2.5 and TCR-CD3 conf 0.2.
`COc1ccc(OC)c(S(=O)(=O)Nc2ccc(C(=O)Nc3cc(C)on3)cc2)c1` gave DDE Tn6 FP inh -9.5, mABHD4 FP -2.8, SIAE primary 0.8 and Tn7 DDE FP 0.7.
Cc1ccc(S(=O)(=O)Nc2nc(C)c(NC(=O)OCCCl)s2)cc1 was read as DDE Tn6 FP inh -5.6, HTRA1 inh 0.0, mABHD4 FP -6.1, SIAE primary 0.0, Tn7 DDE FP -2.8 and TCR CD3 inh -5.7.
`CCOc1ccccc1NC(=O)C(=O)N/N=C/c1cc(Br)ccc1O` gave DDE Tn6 FP inh -3.9, HTRA1 inh 14.3, mABHD4 FP 14.4, SIAE primary 0.9, Tn7 DDE FP -0.5, TCR CD3 inh 27.9*, BSA probe FL -9.9 and TCR-CD3 conf 21.4*.
CS(=O)(=O)N(CC(=O)Nc1cccc([N+](=O)[O-])c1)c1cccc(F)c1 was read as DDE Tn6 FP inh -1.4, HTRA1 inh -8.2, mABHD4 FP 0.2, SIAE primary 10.2, Tn7 DDE FP -1.8 and TCR CD3 inh 2.2.
Screening Cc1nn(-c2ccccc2)c(Cl)c1C(=O)NCC(C)c1ccccc1 (stereo not drawn) returned DDE Tn6 FP inh 1.5, HTRA1 inh -12.7, mABHD4 FP -10.2, SIAE primary 6.6, Tn7 DDE FP 0.2, TCR CD3 inh 130.3*, BSA probe FL -2.7 and TCR-CD3 conf 0.0.
`Oc1ccc(/C=N/N=C/c2ccc(O)c(O)c2)cc1O` gave DDE Tn6 FP inh 1.3, HTRA1 inh 30.5, mABHD4 FP 26.4, SIAE primary 1.1, Tn7 DDE FP 5.2, TCR CD3 inh 50.9*, BSA probe FL -7.3 and TCR-CD3 conf 67.4*.
For COc1cccc(N(CC(=O)NC2CCCCC2)C(=O)CCC(=O)Nc2nc(C)cs2)c1 the results were DDE Tn6 FP inh 3.4, HTRA1 inh -9.2, mABHD4 FP -0.1, SIAE primary 1.3, Tn7 DDE FP -7.0 and TCR CD3 inh -2.1.
Cc1ccc(OC2CCN(C(=O)[C@H]3O[C@@H](n4cnc5c(N)ncnc54)[C@H](O)[C@@H]3O)CC2)cc1 was read as DDE Tn6 FP inh -1.9, mABHD4 FP -12.7, SIAE primary -3.0, Tn7 DDE FP -0.8 and TCR CD3 inh -2.8.
For CCN(C(=O)[C@H]1CC(=O)O[C@@H]1c1ccccc1)c1ccccc1 the results were DDE Tn6 FP inh -8.7, mABHD4 FP -2.7, SIAE primary 3.5 and Tn7 DDE FP -4.1.
`COc1cccc(NC(=O)C2CCOC2=O)c1` (stereo not drawn) gave DDE Tn6 FP inh -4.0, mABHD4 FP -10.6, SIAE primary -1.4, Tn7 DDE FP 2.7 and TCR CD3 inh 1.2.
`CCN(CC)S(=O)(=O)c1cccc(NC(=O)Nc2cccc(C(F)(F)F)c2)c1` gave DDE Tn6 FP inh -24.4, HTRA1 inh -124.6, mABHD4 FP -132.2, SIAE primary -215.3, Tn7 DDE FP -3.2, TCR CD3 inh 23.5*, BSA probe FL 15.3 and TCR-CD3 conf 26.2*.
`C[C@H](CO)N1C[C@H](C)[C@@H](CN(C)C(=O)Nc2ccc(C(F)(F)F)cc2)Oc2ccc(NC(=O)Nc3ccc(C(F)(F)F)cc3)cc2C1=O` gave DDE Tn6 FP inh 30.6*, HTRA1 inh -165.4, mABHD4 FP -157.1, SIAE primary -110.1, Tn7 DDE FP -0.5, TCR CD3 inh 76.0*, BSA probe FL 24.5* and TCR-CD3 conf 48.0*.
Cc1cc(S(=O)(=O)Nc2c(NC3CCCCC3)c3ccccc3oc2=O)ccc1F was read as DDE Tn6 FP inh 1.6, HTRA1 inh -14.3, mABHD4 FP -2.8, SIAE primary 10.3, Tn7 DDE FP 5.8, TCR CD3 inh 19.1*, BSA probe FL 4.2 and TCR-CD3 conf 3.4.
For CC1CCCCN1C(=O)CSc1nnc(-c2ccccc2O)o1 (stereo not drawn) the results were DDE Tn6 FP inh -3.3, HTRA1 inh 21.1, mABHD4 FP 1.7, SIAE primary 9.5, Tn7 DDE FP -2.1, TCR CD3 inh 26.6*, BSA probe FL 13.1 and TCR-CD3 conf 21.3*.
COc1cccc(C(=O)N2CCC[C@H]2C(=O)N2CCC[C@H]2C(=O)N[C@H](C)c2ccccc2)c1 was read as DDE Tn6 FP inh -6.6, mABHD4 FP 3.5, SIAE primary -4.8, Tn7 DDE FP 5.3 and TCR CD3 inh -5.1.

High-throughput results deposited in PubChem BioAssay by The Scripps Research Institute Molecular Screening Center.
